# From ChEMBL document CHEMBL2062469, “1-(2-Mercaptobenzenesulfonyl)-3-hydroxyguanidines--novel potent antiproliferatives, synthesis and in vitro biological activity” (2012)
# Key:
# Type in all cases: functional
# CCRF-CEM = assay: Cytostatic activity against human CCRF-CEM cells
# Summary of the method: (§1)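 NCI-60 human tumor cell line screen run by the US National Cancer Institute under the NIH Developmental Therapeutics Program protocol. A single-dose prescreen at 10 µM came first. Selected compounds then went into the 5-dose assay. Cytostatic activity is reported as GI50 (µM).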
# HL-60(TB) = assay: Cytostatic activity against human HL-60(TB) cells
# Summary of the method: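 NCI-60 panel screen run per the NIH Developmental Therapeutics Program protocol. Agents first went through a one-dose test at 10 µM. Selected compounds were then run in a 5-dose assay, from which GI50 and TGI values were derived.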
# K562 = assay: Cytostatic activity against human K562 cells; summary of the method: as §1
# MOLT-4 = assay: Cytostatic activity against human MOLT4 cells; summary of the method: as §1
# [1] = Cytostatic activity against human […] cells; summary of the method: as §1
# SR = assay: Cytostatic activity against human SR cells
# Summary of the method: (§2)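 Human tumour cell lines from the NCI-60 panel, tested at the US National Cancer Institute under the NIH Developmental Therapeutics Program protocol. A single-dose prescreen at 10 µM came first. Selected compounds then went to a 5-dose assay, which gave GI50 and TGI values in µM.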
# A549 = assay: Cytostatic activity against human A549/ATCC cells; summary of the method: as §1
# EKVX = assay: Cytostatic activity against human EKVX cells; summary of the method: as §1
# HOP-62 = assay: Cytostatic activity against human HOP62 cells; summary of the method: as §1
# HOP-92 = assay: Cytostatic activity against human HOP92 cells; summary of the method: as §1
# NCI-H226 = assay: Cytostatic activity against human NCI-H226 cells; summary of the method: as §1
# NCI-H23 = assay: Cytostatic activity against human NCI-H23 cells; summary of the method: as §1
# NCI-H322M = assay: Cytostatic activity against human NCI-H322M cells; summary of the method: as §1
# NCI-H460 = assay: Cytostatic activity against human NCI-H460 cells; summary of the method: as §1
# NCI-H522 = assay: Cytostatic activity against human NCI-H522 cells; summary of the method: as §1
# COLO 205 = assay: Cytostatic activity against human COLO205 cells; summary of the method: as §1
# HCC 2998 = assay: Cytostatic activity against human HCC2998 cells; summary of the method: as §1
# HCT-116 = assay: Cytostatic activity against human HCT116 cells; summary of the method: as §1
# HCT-15 = assay: Cytostatic activity against human HCT15 cells; summary of the method: as §1
# HT-29 = assay: Cytostatic activity against human HT-29 cells; summary of the method: as §1
# KM12 = assay: Cytostatic activity against human KM12 cells; summary of the method: as §1
# SW-620 = assay: Cytostatic activity against human SW620 cells; summary of the method: as §2
# SF-268 = assay: Cytostatic activity against human SF268 cells; summary of the method: as §1
# SF-295 = assay: Cytostatic activity against human SF295 cells; summary of the method: as §1
# SF-539 = assay: Cytostatic activity against human SF539 cells; summary of the method: as §1
# SNB-19 = assay: Cytostatic activity against human SNB19 cells; summary of the method: as §1
# SNB-75 = assay: Cytostatic activity against human SNB75 cells; summary of the method: as §2
# U-251 = assay: Cytostatic activity against human U251 cells; summary of the method: as §2
structure (smiles),measurement,setting,value
N=C(NO)NS(=O)(=O)c1cc(-c2nnc(-c3ccc(Cl)cc3)s2)c(Cl)cc1SCc1ccccc1,GI50,CCRF-CEM,0.84 µM
same,TGI,CCRF-CEM,3.83 µM
same,GI50,HL-60(TB),1.78 µM
same,TGI,HL-60(TB),4.53 µM
same,GI50,K562,2.23 µM
same,TGI,K562,6.31 µM
same,GI50,MOLT-4,1.25 µM
same,TGI,MOLT-4,3.57 µM
same,GI50,[1],1.74 µM
same,TGI,[1],4.34 µM
same,GI50,SR,1.45 µM
same,TGI,SR,4.2 µM
same,GI50,A549,2.25 µM
same,TGI,A549,5.64 µM
same,GI50,EKVX,1.99 µM
same,TGI,EKVX,4.12 µM
same,GI50,HOP-62,2.05 µM
same,TGI,HOP-62,3.98 µM
same,GI50,HOP-92,2.76 µM
same,TGI,HOP-92,7.42 µM
same,GI50,NCI-H226,2.07 µM
same,TGI,NCI-H226,4.05 µM
same,GI50,NCI-H23,1.7 µM
same,TGI,NCI-H23,3.73 µM
same,GI50,NCI-H322M,1.93 µM
same,TGI,NCI-H322M,3.99 µM
same,GI50,NCI-H460,1.73 µM
same,TGI,NCI-H460,3.49 µM
same,GI50,NCI-H522,1.67 µM
same,TGI,NCI-H522,3.41 µM
same,GI50,COLO 205,1.89 µM
same,TGI,COLO 205,3.74 µM
same,GI50,HCC 2998,1.81 µM
same,TGI,HCC 2998,3.42 µM
same,GI50,HCT-116,1.56 µM
same,TGI,HCT-116,3.11 µM
same,GI50,HCT-15,1.57 µM
same,TGI,HCT-15,3.17 µM
same,GI50,HT-29,1.67 µM
same,TGI,HT-29,3.13 µM
same,GI50,KM12,1.75 µM
same,TGI,KM12,3.33 µM
same,GI50,SW-620,1.47 µM
same,TGI,SW-620,3.07 µM
same,GI50,SF-268,1.9 µM
same,TGI,SF-268,4.21 µM
same,GI50,SF-295,2.21 µM
same,TGI,SF-295,4.65 µM
same,GI50,SF-539,1.97 µM
same,TGI,SF-539,3.9 µM
same,GI50,SNB-19,1.74 µM
same,TGI,SNB-19,3.42 µM
same,GI50,SNB-75,1.49 µM
same,TGI,SNB-75,3.18 µM
same,GI50,U-251,1.54 µM
same,TGI,U-251,3.09 µM
